The EC50 is the midpoint of the concentration-response curve. A higher EC50 goes with a less potent agent. The Ki is a dissociation constant, usually derived from enzyme kinetics or from competition with a known ligand. Low readings indicate a stronger hold on the target, high ones a looser hold on the target. For orientation: Inhibition means the share of the control response that was lost under treatment. In general, inhibition in vivo refers to how much of the control response was suppressed. Lower therefore signals little suppression.

Assay [1] has as its target Mu-type opioid receptor (Cavia porcellus, UniProt P97266). Nature of the assay: Inhibition of mu opioid receptor mediated GTPgammaS binding to CHO cell membranes. The assay is classed as functional.
Assay [2] has as its target Delta-type opioid receptor (Rattus norvegicus, UniProt P33533). Nature of the assay: Binding affinity for delta opioid receptor of rat brain. The procedure, abridged:
(§1)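 Male Wistar rat forebrain membranes in 50 mM Tris HCl pH 7.4 with 5 mM MgCl2. Incubated 2.5 h at 25 °C with ~4 nM [3H]DPDPE (δ) or ~0.8 nM [3H]DAMGO (μ). Filtered, rinsed with 10 mM HEPES pH 7.4 and counted by liquid scintillation. Ki derived from a range of test concentrations; single-concentration data expressed as % inhibition of specific binding.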

The target in assay [3] is Delta-type opioid receptor (Homo sapiens, UniProt P41143). Description: Inhibition of delta opioid receptor mediated GTPgammaS binding to CHO cell membranes. The assay is classed as functional. In short, it runs like this: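 Purchased CHO-hδ cell membranes at 10 µg/mL, coupled to SPA beads at 5 mg/mL. Incubated with 0.5 nM [35S]GTPγS and 50 µM GDP in 50 mM HEPES pH 7.6 with 5 mM MgCl2, 100 mM NaCl, 1 mM DTT and 1 mM EDTA. Increasing agonist concentrations stimulated binding. Basal binding measured without agonist; nonspecific binding with 10 µM unlabeled GTPγS.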
Delta-type opioid receptor (Homo sapiens, UniProt P41143), sequence (P41143 whole entry): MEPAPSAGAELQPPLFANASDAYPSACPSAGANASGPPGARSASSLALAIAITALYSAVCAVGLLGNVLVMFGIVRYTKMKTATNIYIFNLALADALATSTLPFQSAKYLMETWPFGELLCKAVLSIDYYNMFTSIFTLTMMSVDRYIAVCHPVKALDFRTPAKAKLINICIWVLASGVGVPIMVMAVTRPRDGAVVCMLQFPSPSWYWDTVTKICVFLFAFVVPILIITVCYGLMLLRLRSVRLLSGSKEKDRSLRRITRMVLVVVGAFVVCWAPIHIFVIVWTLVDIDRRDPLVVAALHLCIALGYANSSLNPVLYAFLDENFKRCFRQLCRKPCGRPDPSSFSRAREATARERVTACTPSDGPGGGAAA
(GTPγS is a poorly hydrolysed GTP analogue; its binding reports G protein activation.)

Assay [4] has as its target Mu-type opioid receptor (Rattus norvegicus, UniProt P33535). Description: Binding affinity for Mu opioid receptor of rat brain. In short, it runs like this: as §1
The target of assay [5] is Kappa-type opioid receptor (Homo sapiens, UniProt P41145). Nature of the assay: Inhibition of rabbit vas deferens contractions. The assay is classed as functional, Oryctolagus cuniculus. The conditions noted are these: target entry is the homologue from another species. In short, it runs like this:
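κ functional study run on rabbit vas deferens tissue.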

For assay [6], the target named is Kappa-type opioid receptor (Cavia porcellus, UniProt P41144). Nature of the assay: Binding affinity for kappa opioid receptor of guinea pig cerebellum. The assay is classed as tissue-based.
Kappa-type opioid receptor (Cavia porcellus, UniProt P41144), sequence (P41144 whole entry): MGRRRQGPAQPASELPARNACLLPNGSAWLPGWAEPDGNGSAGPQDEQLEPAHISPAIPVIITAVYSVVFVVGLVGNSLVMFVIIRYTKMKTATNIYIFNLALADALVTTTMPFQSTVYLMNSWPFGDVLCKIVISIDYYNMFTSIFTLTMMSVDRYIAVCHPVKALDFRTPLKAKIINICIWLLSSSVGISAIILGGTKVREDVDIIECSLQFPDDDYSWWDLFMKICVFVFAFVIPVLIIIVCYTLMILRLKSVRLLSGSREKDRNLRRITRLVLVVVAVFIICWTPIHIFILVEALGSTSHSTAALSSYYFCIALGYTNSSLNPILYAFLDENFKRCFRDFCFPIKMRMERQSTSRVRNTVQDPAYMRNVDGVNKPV
Assay [7] concerns Mus musculus. Nature of the assay: Percent inhibition of mouse abdominal constriction at a dose of 10 ug upon intracerebro ventricular administration. The assay is classed as functional, Abdomen. The procedure, abridged: (§2)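 Male CD1 mice (18–40 g), n = 10 per group, dosed sc (10 mL/kg volume) or icv. Then challenged ip with acetylcholine bromide dissolved in distilled water (5.5 mg/kg as printed), given at 0.20 mL/20 g.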

Assay [8] deals with Mus musculus. Description: Percent inhibition of mouse abdominal constriction at a dose of 100 ug upon intracerebro ventricular administration. The assay is classed as functional, Abdomen. The procedure, abridged: as §2
Assay [9] has as its target Opioid receptors; mu & delta (Rattus norvegicus) (UniProt P33533+P33535). Nature of the assay: Selectivity for mu 1 and delta 1 opioid receptors. The assay is classed as protein assay.
Assay [10] has as its system Mus musculus. Description: Percent inhibition of mouse abdominal constriction at a dose of 100 mg/kg when administered subcutaneously. The assay is classed as functional. The conditions noted are these: Abdomen, sc, route subcutaneous. In short, it runs like this:
as §2

Molecules are shown by their SMILES. Residues, ends and D or L forms follow the SMILES beside them.

Delta-type opioid receptor (Rattus norvegicus, UniProt P33533), sequence (P33533 whole entry): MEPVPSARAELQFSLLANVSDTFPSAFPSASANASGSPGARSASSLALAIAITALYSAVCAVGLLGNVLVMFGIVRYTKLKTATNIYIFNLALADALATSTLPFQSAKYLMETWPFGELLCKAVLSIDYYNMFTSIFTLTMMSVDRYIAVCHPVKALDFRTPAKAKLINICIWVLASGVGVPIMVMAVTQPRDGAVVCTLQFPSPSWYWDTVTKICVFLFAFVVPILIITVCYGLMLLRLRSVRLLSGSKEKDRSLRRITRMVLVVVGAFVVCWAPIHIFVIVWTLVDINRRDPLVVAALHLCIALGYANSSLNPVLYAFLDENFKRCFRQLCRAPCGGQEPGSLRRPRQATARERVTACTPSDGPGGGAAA
Opioid receptors; mu & delta (Rattus norvegicus), sequence (P33533 whole entry, looked up): as the sequence (P33533 whole entry) above
Opioid receptors; mu & delta (Rattus norvegicus), sequence (P33535 whole entry, looked up): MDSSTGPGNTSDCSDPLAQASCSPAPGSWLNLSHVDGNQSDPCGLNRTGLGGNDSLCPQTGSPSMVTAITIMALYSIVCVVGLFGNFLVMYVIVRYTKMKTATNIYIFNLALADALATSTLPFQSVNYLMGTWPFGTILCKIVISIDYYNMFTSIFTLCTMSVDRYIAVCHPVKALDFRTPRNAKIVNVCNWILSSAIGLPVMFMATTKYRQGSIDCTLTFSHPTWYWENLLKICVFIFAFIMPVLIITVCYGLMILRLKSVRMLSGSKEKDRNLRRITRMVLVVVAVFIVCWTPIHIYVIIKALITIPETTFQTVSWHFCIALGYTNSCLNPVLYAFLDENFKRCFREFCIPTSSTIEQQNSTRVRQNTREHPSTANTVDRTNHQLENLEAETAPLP
Mu-type opioid receptor (Cavia porcellus, UniProt P97266), sequence (P97266 whole entry): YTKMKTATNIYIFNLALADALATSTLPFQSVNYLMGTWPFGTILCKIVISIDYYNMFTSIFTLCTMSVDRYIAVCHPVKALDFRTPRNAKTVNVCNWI
Mu-type opioid receptor (Rattus norvegicus, UniProt P33535), sequence (P33535 whole entry): as the sequence (P33535 whole entry, looked up) above
Kappa-type opioid receptor (Homo sapiens, UniProt P41145), sequence (P41145 whole entry): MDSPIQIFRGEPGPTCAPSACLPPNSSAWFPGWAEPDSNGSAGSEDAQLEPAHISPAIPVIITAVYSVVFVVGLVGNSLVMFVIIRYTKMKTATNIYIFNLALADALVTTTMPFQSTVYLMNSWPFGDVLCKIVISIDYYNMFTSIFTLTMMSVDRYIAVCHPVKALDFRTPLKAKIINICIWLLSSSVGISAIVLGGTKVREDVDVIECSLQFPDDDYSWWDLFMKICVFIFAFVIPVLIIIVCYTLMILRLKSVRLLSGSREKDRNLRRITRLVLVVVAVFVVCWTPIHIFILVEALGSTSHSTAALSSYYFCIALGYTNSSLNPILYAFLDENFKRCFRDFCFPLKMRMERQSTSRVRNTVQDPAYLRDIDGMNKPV

In the case of `Cc1[nH]c([C@@H]2Cc3ccccc3CN2C(=O)[C@@H](N)Cc2ccc(O)cc2)nc1-c1ccccc1` (stereo in doubt; 4c) [listing 1 of 2 here], the EC50 at Mu-type opioid receptor [1] is above 10000 nM; in assay [3] it was 1.4 nM. Besides, the values for the Ki (in assay [2]; on Mu-type opioid receptor [4]) were 0.3 nM and 20.7 nM, respectively.
Regarding `Cc1[nH]c([C@@H]2Cc3ccccc3CN2C(=O)[C@@H](N)Cc2ccc(O)cc2)nc1-c1ccccc1` (stereo in doubt) [listing 1 of 2 here], the Ki in assay [2] came out at 19.4 nM; at Mu-type opioid receptor [4], 85.6 nM. In addition, the midpoint of the response in assay [3], the EC50, lay at 127 nM.
Consider `N[C@@H](Cc1ccc(O)cc1)C(=O)N1Cc2ccccc2C[C@H]1c1nc(-c2ccccc2)c[nH]1`, for which the EC50 is above 30 nM in [5], 2400 nM on Mu-type opioid receptor [1] and 25 nM in [3]. Moreover, the Ki stood at 124 nM in [6], 0.9 nM in assay [2] and 54.7 nM at Mu-type opioid receptor [4]. Further, the Inhibition with Mus musculus [7] is listed as 40%; in the assay with Mus musculus [8], 100%. For the same compound, the Selectivity in assay [9] came to 63. Besides, 100 mg/kg produced 0% inhibition in vivo in the assay with Mus musculus [10].
In the case of `CCCc1c[nH]c([C@@H]2Cc3ccccc3N2C(=O)[C@@H](N)CC)n1`, the Ki (in assay [2]; on Mu-type opioid receptor [4]) was above 100 nM in each case.
On to `N[C@@H](Cc1ccc(O)cc1)C(=O)N1Cc2ccccc2C[C@H]1c1nc(-c2ccccc2)c(Br)[nH]1`, for which the figures for the concentration giving a half-maximal response (EC50) (at Mu-type opioid receptor [1]; in assay [3]) were above 10000 nM and 1.9 nM, respectively. In addition, the values for the Ki (in assay [2]; at Mu-type opioid receptor [4]) were 0.11 nM and 11.6 nM, respectively.
As for `N[C@@H](Cc1ccc(O)cc1)C(=O)N1Cc2ccccc2C[C@H]1c1nc2ccccc2[nH]1` [listing 1 of 2 here], the EC50 on Mu-type opioid receptor [1] was above 10000 nM; in assay [3], 37 nM. The Ki was 15.1 nM in assay [2] and above 100 nM on Mu-type opioid receptor [4].
Turning to `Cc1[nH]c([C@@H]2CCCCN2C(=O)[C@@H](N)Cc2ccc(O)cc2)nc1-c1ccccc1`, the EC50 on Mu-type opioid receptor [1] is 153 nM; in assay [3] it was 542 nM. In addition, the Ki in assay [2] was found to be 21.5 nM; at Mu-type opioid receptor [4], 1.5 nM. The Selectivity in assay [9] came to 0.1.
`N[C@@H](Cc1ccc(O)cc1)C(=O)N1Cc2ccccc2C[C@H]1c1nc2ccccc2[nH]1` (single isomer, unassigned) [listing 1 of 2 here]: in [9], the Selectivity was above 2.
On the same count and under the same terms, the same measure for `Cc1[nH]c([C@@H]2Cc3ccccc3CN2C(=O)[C@@H](N)Cc2ccc(O)cc2)nc1-c1ccccc1` (stereo in doubt; 4c) [listing 2 of 2 here]: 75; for `Cc1[nH]c([C@@H]2Cc3ccccc3CN2C(=O)[C@@H](N)Cc2ccc(O)cc2)nc1-c1ccccc1` (stereo in doubt) [listing 2 of 2 here]: 4.
In the case of `N[C@@H](Cc1ccc(O)cc1)C(=O)N1Cc2ccccc2C[C@H]1c1nc2ccccc2[nH]1` (single isomer, unassigned) [listing 2 of 2 here], the Ki in assay [2] was 49.6 nM; on Mu-type opioid receptor [4], above 100 nM. In assay [3], this compound registered an EC50 of 440 nM.
Turning to `N[C@@H](Cc1ccc(O)cc1)C(=O)N1Cc2ccccc2C[C@H]1C(=O)NCCc1ccccc1` (HELM PEPTIDE1{Y.[Tic].[c1ccc(CCN[*:1])cc1]}$$$$V2.0), the values for the EC50 (on Mu-type opioid receptor [1]; in assay [3]) were 2120 nM and 82 nM, respectively. In addition, the Ki in [2] amounted to 5.2 nM; at Mu-type opioid receptor [4], 69 nM. This compound also had a Selectivity in assay [9] of 13.
With `CCCc1nc([C@@H]2Cc3ccccc3CN2C(=O)[C@@H](N)Cc2ccc(O)cc2)[nH]c1C`, the inhibition constant Ki is 62.7 nM in assay [2] and above 100 nM on Mu-type opioid receptor [4]. Also, the EC50 in assay [3] is 85 nM.
`N[C@@H](Cc1ccc(O)cc1)C(=O)N1Cc2ccccc2C[C@H]1c1nc(Br)c(-c2ccccc2)[nH]1` gave a Selectivity in assay [9] of 14.
In turn, `Cc1[nH]c([C@@H]2CCCN2C(=O)[C@@H](N)Cc2ccc(O)cc2)nc1-c1ccccc1` came in with an EC50 on Mu-type opioid receptor [1] of 1300 nM. The Ki in assay [2] is above 100 nM; on Mu-type opioid receptor [4], 23.1 nM. The compound further displayed a Selectivity in assay [9] below 0.02.
In assay [9], `CCCc1[nH]c([C@@H]2Cc3ccccc3CN2C(=O)[C@@H](N)Cc2ccc(O)cc2)nc1C` had a Selectivity above 1.
Consider `CN(C)C(=O)C(CCN1CCC(O)(c2ccc(Cl)cc2)CC1)(c1ccccc1)c1ccccc1` [LOPERAMIDE], for which a half-maximal effect at Mu-type opioid receptor [1] (EC50) was put at 58 nM. Besides, in [2], the affinity, expressed as Ki, was 50.1 nM.
In assay [9], `N[C@@H](Cc1ccc(O)cc1)C(=O)N1Cc2ccccc2C[C@H]1c1nc2ccccc2[nH]1` [listing 2 of 2 here] displayed a Selectivity above 6.
Consider `CCCc1nc([C@@H]2Cc3ccccc3CN2C(=O)[C@@H](N)Cc2ccc(O)cc2)[nH]c1C` (single isomer, unassigned), for which the Ki (in [2]; on Mu-type opioid receptor [4]) was above 100 nM throughout.
